FN deposition inh: inhibitors of fibronectin matrix deposition, primary screen, AH1F cells, Alexa488-fibronectin fluorescence, plate reader. inhibition, % at 12.6 µM. AH1F fibroblasts, overnight. actives 0.086% (n = 350,000);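 active = mean inhibition across replicates of 30% or more, regardless of how many single replicates reach that level; inconclusive = mean under 30% yet at least half of replicates reach 30%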;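 also: positive control wells lacked labelled fibronectin entirely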
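Schedule: 1 h cell adhesion before compound, then overnight fibronectin incubation; test system: AH1F fibroblast monolayer depositing Alexa488-labelled fibronectin into matrix; quantity: 10000 AH1F cells per well; probe or stimulus: fluorescent fibronectin at 24 nM final; signal: fluorescence, ex 485 nm, em 525 nm; evaluation: percent inhibition as loss of matrix-bound fibronectin fluorescence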
EWS-Fli inh: EWS/Fli-driven NR0B1 reporter inhibitors, primary screen, A673 cells, NR0B1 luciferase, luminescence, MLPCN library | inhibition, % at 12.6 µM | viability-normalised | AID 651661, 2012 | actives 0.67% (n = 350,000);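 active = mean inhibition of at least 50% after viability correction, with every replicate also passing that limit; inconclusive = mean reaches 50% but only one of two replicates passes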;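 also: firefly luciferase signal divided by Alamar Blue viability fluorescence both relative to DMSO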
TROY NFkB inh: inhibitors of TROY-driven NF-kB signaling, primary screen, Q293 LMP1-TROYcd cells, NF-kB luciferase, uHTS. AID 1347056, 2019. Q293 LMP1-TROYcd NF-kB luciferase reporter, 4 h. actives 0.98% (n = 360,000). inhibition, % at 10 µM;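 active = compounds whose plate-normalised and pattern-corrected inhibition of the luciferase reporter signal at the single screening dose is 50% or more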
TWEAK-Fn14 inh: inhibitors of TWEAK-Fn14 signaling, primary screen, luciferase reporter cells, uHTS; AID 1159606, 2016; actives 2% (n = 360,000); inhibition, % at 10 µM; TWEAK-stimulated Fn14 reporter cells, luciferase luminescence, 8 h; in the data active = inhibition above about 50%
Xi reactivation: activators of inactive X chromosome reactivation, primary screen, imaging, XiGFP fibroblasts, GFP high-content imaging, set 2 | actives 0.055% (n = 360,000) | AID 743238, 2013 | activation, % at 7.58 µM | XiGFP mouse fibroblasts, % GFP-positive cells imaging, 3 d; cells co-treated with 5-aza-dC sensitizer; scaled so ellipticine positive control = 100%;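 active = mean normalized replicate activation at least 10% and every replicate at or above 10%; inconclusive = only one of the two criteria met; inactive = mean below 10% and not all replicates reach 10%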;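 also: 0% = median of on-plate neutral control wells and 100% = ellipticine 6 µM median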
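Material: XiGFP fibroblasts, SV40-immortalized; Buffer or medium: DMEM containing 5-aza-dC; Compound dosing: single point; Times: 3 days compound exposure.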
LGR2 antag: inhibitors of bursicon-induced LGR2 CRE-luciferase signal, primary screen, cell-based, HEK293, CRE-luciferase reporter, bursicon stimulation | bursicon-stimulated, 4 h | inhibition, % at 9.99 µM | AID 720647, 2013 | actives 0.35% (n = 380,000) | Drosophila bursicon receptor LGR2 (rickets);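 active = drop in luminescence signal, shown as inhibition above about 50% in the replicate tests, limit read from the data, passing the limit was not always enough; inconclusive = probably only some replicates passing the limit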;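 also: agonist challenge used bursicon conditioned medium at about half maximal strength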
Starred values were filed as active, the others as inactive; ? = inconclusive; . = no result shown. In the library only some 2.3% were active in any assay of this set; here they are far more common.

SMILES	FN deposition inh	EWS-Fli inh	TROY NFkB inh	TWEAK-Fn14 inh	Xi reactivation	LGR2 antag
CCOc1ccccc1NC(=O)Nc1ccc2c(c1)OCO2	10.4	-45.7	-18.0	-34.7	-0.1	-15.8
COc1cc(C(=O)N/N=C/c2ccc(OC(=O)c3ccccc3Cl)cc2)ccc1O	3.7	.	52.5*	-6.2	0.0	-10.8
C[C@H](CO)N1C[C@H](C)[C@@H](CN(C)CC2CC2)OCCCC[C@H](C)Oc2ccc(NS(=O)(=O)c3ccccc3)cc2C1=O	.	.	.	.	0.4	-9.3
O=[N+]([O-])c1cccc(-c2nc(-c3ccccc3)c(-c3cccs3)[nH]2)c1	.	.	9.8	12.0	.	2.3
O=C(O)/C=C/c1cnn(-c2ccccc2)c1	8.0	31.1	8.2	67.1*	0.1	58.8*
C=CCC[C@H](Cc1ccc(F)cc1)C(=O)OC[C@H](Cc1c[nH]c2ccccc12)NC(=O)[C@@H](CC=C)CC(=O)N(CCO)Cc1ccccc1	8.2	5.0	45.0	60.0*	0.1	45.5
CC(=O)c1ccc(NC(=O)CN2CCN(CC(=O)Nc3ccc(C(C)=O)cc3)CC2)cc1	-0.4	-1.6	-4.6	-19.1	0.0	-8.9
O=C(c1cnc2ccc3ccccc3c2c1)c1cc(F)ccc1O	5.3	43.9	42.0	64.3*	0.3	-26.8
N#Cc1c(Sc2ncc(C(F)(F)F)cc2Cl)nsc1C/C=N\OCc1ccccc1Br	.	.	.	66.7*	.	-14.3
O=C(N/N=C/c1ccc(Cl)cc1)c1n[nH]c2c1CCCC2	14.8	35.0	-28.9	-2.8	1.3	-74.1
Cc1nnc(N/N=C/c2ccc([N+](=O)[O-])cc2)n1N	3.7	3.2	55.4*	-12.3	-0.1	1.2
CCCC(=O)Nc1ccc2c(c1)OC[C@@H](C)N(C(=O)Cc1cccnc1)C[C@@H](C)[C@H](OC)CN(C)C2=O	0.8	-0.3	.	.	0.4	5.0
COc1ccc(/C=C2\CC/C(=C\c3ccc(OC)c(OC)c3)C2=O)cc1OC	6.0	-23.4	22.0	55.6*	0.0	-4.1
COc1ccc2c3c([nH]c2c1)[C@H](CO)N(Cc1ccccc1OC)CC31CN(C)C1	.	-4.2	.	.	0.1	-0.4
CO[C@H]1CN(C)C(=O)c2cc(NC(C)=O)ccc2OC[C@H](C)N(Cc2cncnc2)C[C@H]1C	-9.8	-2.1	.	.	-0.2	-3.7
CCCCn1nnc(NC(=O)Cc2ccc(Cl)cc2)n1	.	.	.	74.1*	.	.
O=C(NCC[C@@H]1CC[C@@H](NS(=O)(=O)Cc2ccccc2)[C@@H](CO)O1)C1CCC1	.	-1.2	.	.	-0.2	0.2
CC(=O)Nc1ccc(NC(=O)c2ccc(N(C)S(=O)(=O)c3ccc(C)cc3)cc2)cc1	-0.5	.	-15.5	22.7	0.1	8.4
C[C@@H]1CCCCO[C@H](CN(C)Cc2ccc3c(c2)OCO3)[C@H](C)CN([C@@H](C)CO)C(=O)c2cc(NS(=O)(=O)c3ccccc3)ccc2O1	-0.5	7.1	.	.	0.1	-24.2
O=C(NC[C@H]1CC[C@@H]2[C@@H](CN2Cc2cccc(Cl)c2)O1)C1CC1	.	-4.7	.	.	.	.
C[C@H](CO)N1C[C@H](C)[C@H](CN(C)C(=O)Nc2cccc(F)c2)Oc2ncc(C#CCN(C)C)cc2C1=O	-1.4	5.0	.	.	0.2	5.3
COc1ccc(S(=O)(=O)N2C[C@@H](O)COC[C@H]3O[C@H](CC(=O)NCCN4CCCCC4)CC[C@@H]32)cc1	4.1	.	.	.	0.1	-13.5
CCOC(=O)c1csc(NC(=O)c2cc3ccccc3o2)n1	0.4	58.6*	-30.9	0.7	0.0	-54.0
Cc1ccc(Cl)cc1N1CCN(C(=O)CSc2nnc3n2C(C)(C)Cc2ccccc2-3)CC1	.	.	72.4*	95.9*	.	.
C[C@@H]1CN([C@H](C)CO)C(=O)c2cc(NC(=O)c3ccccc3)ccc2O[C@@H](C)CCCCO[C@H]1CN(C)C(=O)Nc1ccccc1	-4.1	-12.3	.	.	0.0	-0.1
COc1ccccc1C(=O)NNC(=O)c1cccc(F)c1	6.0	.	8.0	66.8*	0.0	1.9
CC(=O)Nc1ccc(NC(=O)c2ccc(N(Cc3ccccc3C)S(C)(=O)=O)cc2)cc1	5.5	-46.7	-13.3	85.8*	0.0	24.7

Screening results (PubChem)
